Results from ChEMBL document CHEMBL5236549, “Discovery of 2-Sulfinyl-Diazabicyclooctane Derivatives, Potential Oral β-Lactamase Inhibitors for Infections Caused by Serine β-Lactamase-Producing Enterobacterales” (J Med Chem, 2021).
Values after ≈ are worked out from the molar mass of the structure shown. Active and inactive are the calls of the source. The calls are words filed in the database; no cut-off is given here.

Experiments:
Escherichia coli [1] = assay: Antibacterial activity against Escherichia coli assessed as inhibition of bacterial growth incubated for 16 to 24 hrs by CLSI based two-fold serial dilution method; assay type: functional; conditions: time 16-24 hrs
Outline: (§1)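 CLSI broth microdilution with twofold serial dilutions in cation-adjusted Mueller Hinton broth. Inoculum set from OD625 to about 5 × 10⁴ cfu/well final. Plates incubated at 35 °C for 16−20 h. MIC is the lowest concentration with no growth visible to the unaided eye.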

Escherichia coli [2] = assay: Antibacterial activity against Escherichia coli expressing KPC-2 assessed as inhibition of bacterial growth incubated for 16 to 24 hrs by CLSI based two-fold serial dilution method; assay type: functional; conditions: time 16-24 hrs; outline: as §1
Escherichia coli [3] = assay: Antibacterial activity against Escherichia coli expressing CTX-M-15 assessed as inhibition of bacterial growth incubated for 16 to 24 hrs by CLSI based two-fold serial dilution method; assay type: functional; conditions: time 16-24 hrs; outline: as §1
Escherichia coli [4] = assay: Antibacterial activity against Escherichia coli expressing CMY-2 assessed as inhibition of bacterial growth incubated for 16 to 24 hrs by CLSI based two-fold serial dilution method; assay type: functional; conditions: time 16-24 hrs; outline: as §1
Escherichia coli [5] = assay: Antibacterial activity against Escherichia coli expressing OXA-48 assessed as inhibition of bacterial growth incubated for 16 to 24 hrs by CLSI based two-fold serial dilution method; assay type: functional; conditions: time 16-24 hrs; outline: as §1
Enterobacter cloacae [6] = assay: Antibacterial activity against Enterobacter cloacae SR200030 assessed as inhibition of bacterial growth incubated for 16 to 24 hrs by CLSI based two-fold serial dilution method; assay type: functional; conditions: time 16-24 hrs
Outline: (§2)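 CLSI broth microdilution in cation-adjusted Mueller Hinton broth, twofold serial dilutions, about 5 × 10⁴ cfu/well from OD625, 35 °C for 16−20 h. MIC is the lowest concentration with no visible growth.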

Klebsiella pneumoniae [7] = assay: Antibacterial activity against Klebsiella pneumoniae SR100758 assessed as inhibition of bacterial growth incubated for 16 to 24 hrs by CLSI based two-fold serial dilution method; assay type: functional; conditions: time 16-24 hrs; outline: as §2
Klebsiella pneumoniae [8] = assay: Antibacterial activity against Klebsiella pneumoniae SR200263 assessed as inhibition of bacterial growth incubated for 16 to 24 hrs by CLSI based two-fold serial dilution method; assay type: functional; conditions: time 16-24 hrs; outline: as §2
Klebsiella pneumoniae [9] = assay: Antibacterial activity against Klebsiella pneumoniae SR200487 assessed as inhibition of bacterial growth incubated for 16 to 24 hrs by CLSI based two-fold serial dilution method; assay type: functional; conditions: time 16-24 hrs; outline: as §2
Klebsiella pneumoniae [10] = assay: Antibacterial activity in ICR mouse infected with Klebsiella pneumoniae SR08667 assessed as reduction in bacterial colony forming units at 30 mg/kg,po administered upto 48 hrs after infection; assay type: functional, organism-based
Outline: (§3)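 Urinary tract infection model in 5-week-old female ICR mice, N = 5 per arm. 1.2 × 10⁶ CFU given transurethrally, urethra tied for 4 h. Oral dosing at 4, 8, 28 and 32 h post-infection in 0.5% methylcellulose: ceftibuten 30 mg/kg alone, ceftibuten 10 mg/kg plus prodrug 3, 10 or 30 mg/kg, or both at 30 mg/kg. Kidneys homogenized at 4 or 48 h and plated on modified Drigalski agar. Read-out is change in log CFU/kidney versus untreated controls at treatment start.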

Enterobacter cloacae [11] = assay: Antibacterial activity against Enterobacter cloacae SR36276 assessed as inhibition of bacterial growth incubated for 16 to 20 hrs by CLSI based two-fold serial dilution method
Enterobacter cloacae [12] = assay: Antibacterial activity against Enterobacter cloacae SR100108 assessed as inhibition of bacterial growth incubated for 16 to 20 hrs by CLSI based two-fold serial dilution method
Klebsiella pneumoniae [13] = assay: Antibacterial activity against Klebsiella pneumoniae SR09635 assessed as inhibition of bacterial growth incubated for 16 to 20 hrs by CLSI based two-fold serial dilution method
Klebsiella pneumoniae [14] = assay: Antibacterial activity against Klebsiella pneumoniae SR09603 assessed as inhibition of bacterial growth incubated for 16 to 20 hrs by CLSI based two-fold serial dilution method
Klebsiella pneumoniae [15] = assay: Antibacterial activity against Klebsiella pneumoniae SR201325 assessed as inhibition of bacterial growth incubated for 16 to 20 hrs by CLSI based two-fold serial dilution method
[16] = Stability of the compound in phosphate buffer at pH 7.0 assessed as parent compound remaining at 40 degreeC measured after 16 hrs; assay type: physicochemical; conditions: read-out: Stability
Outline: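 Compound held in pH 7.0 phosphate buffer at 40 °C for 16 h; amount remaining reported as %.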

[17] = Cmax in rat at 5 mg/kg,po by LC/MS/MS analysis; assay type: ADME, organism-based; parameters: dose 5 mg/kg, route po; conditions: in vivo
Outline: (§4)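 Plasma of the parent acid measured by LC/MS/MS (methanol precipitation, positive ESI, external standard); oral values follow prodrug dosing (rat fed, dog and monkey fasted). AUC from 0 h to last time point by linear trapezoid; F from oral AUC versus iv AUC of the parent. N = 2 (rat, dog), N = 3 (monkey, mouse).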

[18] = AUC in rat at 5 mg/kg,po by LC/MS/MS analysis; assay type: ADME, organism-based; parameters: dose 5 mg/kg, route po; conditions: in vivo; outline: as §4
[19] = Tmax in rat at 5 mg/kg,po by LC/MS/MS analysis; assay type: ADME, organism-based; conditions: in vivo
[20] = Oral bioavailability in rat at 5 mg/kg by LC/MS/MS analysis; assay type: ADME, organism-based; conditions: in vivo; outline: as §4
[21] = Cmax in dog at 10 mg/kg,po by LC/MS/MS analysis; assay type: ADME, organism-based, Canis lupus familiaris; parameters: dose 10 mg/kg, route po; conditions: in vivo; outline: as §4
[22] = AUC in dog at 10 mg/kg,po by LC/MS/MS analysis; assay type: ADME, organism-based, Canis lupus familiaris; parameters: dose 10 mg/kg, route po; conditions: in vivo; outline: as §4
[23] = Tmax in dog at 10 mg/kg,po by LC/MS/MS analysis; assay type: ADME, organism-based, Canis lupus familiaris; conditions: in vivo
[24] = Oral bioavailability in dog at 10 mg/kg by LC/MS/MS analysis; assay type: ADME, organism-based, Canis lupus familiaris; conditions: in vivo; outline: as §4
[25] = Cmax in monkey at 10 mg/kg,po by LC/MS/MS analysis; assay type: ADME, organism-based, Macaca mulatta; parameters: dose 10 mg/kg, route po; conditions: rhesus monkey, in vivo; outline: as §4
[26] = AUC in monkey at 10 mg/kg,po by LC/MS/MS analysis; assay type: ADME, organism-based, Macaca mulatta; parameters: dose 10 mg/kg, route po; conditions: rhesus monkey, in vivo; outline: as §4
[27] = Tmax in monkey at 10 mg/kg,po by LC/MS/MS analysis; assay type: ADME, organism-based, Macaca mulatta; conditions: rhesus monkey, in vivo
[28] = Oral bioavailability in monkey at 10 mg/kg by LC/MS/MS analysis; assay type: ADME, organism-based, Macaca mulatta; conditions: rhesus monkey, in vivo; outline: as §4
[29] = Cmax in mouse at 10 mg/kg,po by LC/MS/MS analysis; assay type: ADME, organism-based; parameters: dose 10 mg/kg, route po; conditions: in vivo; outline: as §4
[30] = Cmax in mouse at 30 mg/kg,po by LC/MS/MS analysis; assay type: ADME, organism-based; parameters: dose 30 mg/kg, route po; conditions: in vivo; outline: as §4
[31] = Cmax in mouse at 100 mg/kg,po by LC/MS/MS analysis; assay type: ADME, organism-based; parameters: dose 100 mg/kg, route po; conditions: in vivo; outline: as §4
[32] = AUC in mouse at 10 mg/kg,po by LC/MS/MS analysis; assay type: ADME, organism-based; parameters: dose 10 mg/kg, route po; conditions: in vivo; outline: as §4
[33] = AUC in mouse at 30 mg/kg,po by LC/MS/MS analysis; assay type: ADME, organism-based; parameters: dose 30 mg/kg, route po; conditions: in vivo; outline: as §4
[34] = AUC in mouse at 100 mg/kg,po by LC/MS/MS analysis; assay type: ADME, organism-based; parameters: dose 100 mg/kg, route po; conditions: in vivo; outline: as §4
[35] = Oral bioavailability in mouse at 10 mg/kg by LC/MS/MS analysis; assay type: ADME, organism-based; conditions: in vivo; outline: as §4
[36] = Oral bioavailability in mouse at 30 mg/kg by LC/MS/MS analysis; assay type: ADME, organism-based; conditions: in vivo; outline: as §4
[37] = Oral bioavailability in mouse at 100 mg/kg by LC/MS/MS analysis; assay type: ADME, organism-based; conditions: in vivo; outline: as §4
Klebsiella pneumoniae [38] = assay: Antibacterial activity in ICR mouse infected with Klebsiella pneumoniae SR08667 assessed as reduction in bacterial colony forming units at 10 mg/kg,po administered upto 48 hrs after infection in presence of CTB; assay type: functional; outline: as §3
Klebsiella pneumoniae [39] = assay: Antibacterial activity in ICR mouse infected with Klebsiella pneumoniae SR08667 assessed as reduction in bacterial colony forming units at 30 mg/kg,po administered upto 48 hrs after infection in presence of CTB; assay type: functional; outline: as §3
[40] = Toxicity in rat at 600 mg/kg,po administered for two weeks; assay type: organism-based; conditions: in vivo
Outline: (§5)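 Two-week rat toxicology study with daily oral dosing of prodrug; NOAEL and lethal dose established.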

[41] = Toxicity in rat at > 2000 mg/kg,po administered for two weeks; assay type: organism-based; conditions: in vivo; outline: as §5

Structure (SMILES): Nc1nc(/C(=C/CC(=O)O)C(=O)N[C@@H]2C(=O)N3C(C(=O)O)=CCS[C@H]23)cs1 [CEFTIBUTEN]
- MIC (Escherichia coli [1]): > 32 µg/mL
- MIC (Escherichia coli [2]): 16 µg/mL (≈ 39 µM)
- MIC (Escherichia coli [3]): 32 µg/mL (≈ 78 µM)
- MIC (Escherichia coli [4]): > 32 µg/mL
- MIC (Escherichia coli [5]): > 32 µg/mL
- MIC (Enterobacter cloacae [6]): > 32 µg/mL
- MIC (Klebsiella pneumoniae [7]): > 32 µg/mL
- MIC (Klebsiella pneumoniae [8]): > 32 µg/mL
- MIC (Klebsiella pneumoniae [9]): > 32 µg/mL
- Activity (Klebsiella pneumoniae [10]): inactive
- MIC (Enterobacter cloacae [11]): > 32 µg/mL
- MIC (Enterobacter cloacae [12]): > 32 µg/mL
- MIC (Klebsiella pneumoniae [13]): > 32 µg/mL
- MIC (Klebsiella pneumoniae [14]): > 32 µg/mL
- MIC (Klebsiella pneumoniae [15]): > 32 µg/mL

Structure (SMILES): C[S@@+]([O-])[C@@H]1CC[C@@H]2CN1C(=O)N2O[C@H](F)C(=O)OC1CCCCC1
- remaining at 16 h [16]: 56%
- Cmax [17]: 620 ng/mL
- AUC [18]: 1170 ng·h/mL
- Tmax [19]: 0.5 h
- bioavailability [20]: 37.8%
- Cmax [21]: 15800 ng/mL
- AUC [22]: 41200 ng·h/mL
- Tmax [23]: 1 h
- bioavailability [24]: 106%
- Cmax [25]: 7940 ng/mL
- AUC [26]: 15200 ng·h/mL
- Tmax [27]: 1 h
- bioavailability [28]: 54.8%
- Cmax [29]: 5600 ng/mL
- Cmax [30]: 21400 ng/mL
- Cmax [31]: 52000 ng/mL
- AUC [32]: 3900 ng·h/mL
- AUC [33]: 18100 ng·h/mL
- AUC [34]: 50200 ng·h/mL
- bioavailability [35]: 80%
- bioavailability [36]: 122%
- bioavailability [37]: 102%
- Activity (Klebsiella pneumoniae [38]): >0.5 log10CFU
- Activity (Klebsiella pneumoniae [39]): >1 log10CFU
- Activity [40]: Non-Toxic
- Activity [41]: Non-Toxic
